Test [1] in a line: Antiproliferative activity against human HL60 cells after 48 hrs by MTT assay. Conditions: HL-60, 48 h. In kind it is functional, cell-based. In outline: (§1)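 Cells seeded at 5000 per well and left overnight, then exposed to increasing concentrations (0-50 μM) for 48 h. […] HL-60/MX2 is a mitoxantrone-selected HL-60 derivative with reduced Topo IIα/β.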
On the technique in general: Tetrazolium dyes change colour on reduction, which living cells bring about.

Another test has as its system HeLa. The test can be described thus: Antiproliferative activity against human HeLa cells after 48 hrs by MTT assay. In kind it is functional, cell-based. The method, boiled down:
as §1

Test [2] in a line: Antiproliferative activity against human HL60/MX2 cells after 48 hrs by MTT assay. It is filed as functional, cell-based. To be noted: HL60/MX2, 48 h. The method, boiled down:
as §1

A further test deals with HEK293. The test can be described thus: Cytotoxicity against HEK293 cells after 48 hrs by MTT assay. It is filed as cell-based. To be noted: Homo sapiens, HEK293, 48 h.
The next test concerns A549. Put plainly: Antiproliferative activity against human A549 cells after 48 hrs by MTT assay. It is filed as functional, cell-based. To be noted: A549, 48 h. In outline: as §1
The target of test [3] is T1, DNA topoisomerase 1 (Homo sapiens) (UniProt P11387).
T1 sequence (whole entry): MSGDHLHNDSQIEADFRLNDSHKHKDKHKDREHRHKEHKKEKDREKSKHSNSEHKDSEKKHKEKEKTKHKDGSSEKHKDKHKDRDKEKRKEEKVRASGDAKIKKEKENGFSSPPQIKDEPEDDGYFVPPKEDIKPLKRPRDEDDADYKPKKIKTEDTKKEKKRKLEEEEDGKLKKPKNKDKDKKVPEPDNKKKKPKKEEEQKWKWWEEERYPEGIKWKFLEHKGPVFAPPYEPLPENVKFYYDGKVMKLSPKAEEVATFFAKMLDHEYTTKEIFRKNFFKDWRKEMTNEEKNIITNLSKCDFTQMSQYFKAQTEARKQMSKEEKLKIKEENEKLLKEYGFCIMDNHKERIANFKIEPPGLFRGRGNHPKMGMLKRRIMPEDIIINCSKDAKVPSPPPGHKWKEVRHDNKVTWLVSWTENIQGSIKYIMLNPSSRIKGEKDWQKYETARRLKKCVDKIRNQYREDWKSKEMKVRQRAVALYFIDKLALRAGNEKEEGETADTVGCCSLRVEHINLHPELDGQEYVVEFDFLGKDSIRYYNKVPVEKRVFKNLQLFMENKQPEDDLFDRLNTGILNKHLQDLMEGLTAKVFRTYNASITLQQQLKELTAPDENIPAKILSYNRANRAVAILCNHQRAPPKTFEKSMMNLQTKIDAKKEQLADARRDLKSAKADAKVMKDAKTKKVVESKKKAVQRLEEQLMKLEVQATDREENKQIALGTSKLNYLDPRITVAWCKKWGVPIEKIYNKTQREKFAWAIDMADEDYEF
To be noted: 0.6 to 5 uM.

The target in test [4] is T2, DNA topoisomerase 2-alpha (Homo sapiens, UniProt P11388). Put plainly: Inhibition of purified human topoisomerase 2-mediated relaxation of supercoiled pBR322 DNA at 20 uM incubated for 30 mins by agarose gel electrophoresis. In outline: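 Reactions contained 0.2 μg supercoiled pBR322 in 50 mM Tris-HCl pH 8.0, 150 mM NaCl, 10 mM MgCl2, 0.5 mM DTT, 30 μg/ml BSA, normally 2 mM ATP (1, 2 or 4 mM in ATP-competition runs). Started with 1 U human Topo II, 30 min at 37 °C, stopped with sarcosyl buffer, run on 1% agarose 1.5 h at 75 V, gel-stained and imaged under UV.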

The target in test [5] is T2, DNA topoisomerase 2-alpha. Conditions: HL-60, 10 uM.
The test system of the next test is K562. Put plainly: Antiproliferative activity against human K562 cells after 48 hrs by MTT assay. It is filed as functional, cell-based. Conditions: K562, 48 h. In outline:
as §1

Test [6] can be described thus: Antiproliferative activity against human MDA-MB-201 cells after 48 hrs by MTT assay. In kind it is functional, cell-based. In outline:
as §1

The next test concerns HL-60. Put plainly: Resistance index, ratio of IC50 for human HL60/MX2 cells to IC50 for HL60 cells. In kind it is functional. In outline: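 Resistance index calculated as MTT-derived IC50 (48 h exposure, 0-50 μM, A570 readout) in HL-60/MX2 divided by IC50 in parental HL-60.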
The target in test [7] is T2, DNA topoisomerase 2-alpha. Conditions: 100 uM.
The test system of a further test is Raji. Put plainly: Antiproliferative activity against human Raji cells after 48 hrs by MTT assay. In kind it is functional, cell-based. The method, boiled down:
as §1

A further test relates to Escherichia coli. The test can be described thus: Binding affinity to Escherichia coli pBR322 DNA assessed as intercalation of pBR322 DNA at 0.1 to 100 uM by fluorescence based ethidium bromide displacement assay. The method, boiled down:
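Increasing concentrations added to 20 nM pBR322 plasmid with 2.5 μM ethidium bromide in 10 mM HEPES pH 7.9, 100 mM KCl, 5 mM MgCl2, 0.1 mM EDTA. Fluorescence emission spectra recorded (excitation 510 nm, emission max 595 nm) at each concentration; mAMSA used as intercalating reference.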

For test [8], the target named is T1, DNA topoisomerase 1 (Homo sapiens). Put plainly: Inhibition of recombinant human topoisomerase 1-mediated relaxation of supercoiled pBR322 DNA at 50 uM incubated for 30 mins by agarose gel electrophoresis. The method, boiled down: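 Supercoiled pBR322 relaxed by Topo I with compound, incubated 30 min at 37 °C, stopped with 1% SDS dye, run on 1% agarose 1 h at 90 V in TAE, stained and imaged under UV; camptothecin as reference.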

The values below come from ChEMBL document CHEMBL3758120, “Synthesis and Mechanism Studies of 1,3-Benzoazolyl Substituted Pyrrolo[2,3-b]pyrazine Derivatives as Nonintercalative Topoisomerase II Catalytic Inhibitors” (J Med Chem, 2016).

The term IC50 denotes the concentration that inhibits the measured activity by half. Low values mean greater potency in that assay, high ones weaker potency in that assay.

Calls of active or inactive are those of the source. The rule behind the calls is not given here.

T2 sequence (P11388 whole entry): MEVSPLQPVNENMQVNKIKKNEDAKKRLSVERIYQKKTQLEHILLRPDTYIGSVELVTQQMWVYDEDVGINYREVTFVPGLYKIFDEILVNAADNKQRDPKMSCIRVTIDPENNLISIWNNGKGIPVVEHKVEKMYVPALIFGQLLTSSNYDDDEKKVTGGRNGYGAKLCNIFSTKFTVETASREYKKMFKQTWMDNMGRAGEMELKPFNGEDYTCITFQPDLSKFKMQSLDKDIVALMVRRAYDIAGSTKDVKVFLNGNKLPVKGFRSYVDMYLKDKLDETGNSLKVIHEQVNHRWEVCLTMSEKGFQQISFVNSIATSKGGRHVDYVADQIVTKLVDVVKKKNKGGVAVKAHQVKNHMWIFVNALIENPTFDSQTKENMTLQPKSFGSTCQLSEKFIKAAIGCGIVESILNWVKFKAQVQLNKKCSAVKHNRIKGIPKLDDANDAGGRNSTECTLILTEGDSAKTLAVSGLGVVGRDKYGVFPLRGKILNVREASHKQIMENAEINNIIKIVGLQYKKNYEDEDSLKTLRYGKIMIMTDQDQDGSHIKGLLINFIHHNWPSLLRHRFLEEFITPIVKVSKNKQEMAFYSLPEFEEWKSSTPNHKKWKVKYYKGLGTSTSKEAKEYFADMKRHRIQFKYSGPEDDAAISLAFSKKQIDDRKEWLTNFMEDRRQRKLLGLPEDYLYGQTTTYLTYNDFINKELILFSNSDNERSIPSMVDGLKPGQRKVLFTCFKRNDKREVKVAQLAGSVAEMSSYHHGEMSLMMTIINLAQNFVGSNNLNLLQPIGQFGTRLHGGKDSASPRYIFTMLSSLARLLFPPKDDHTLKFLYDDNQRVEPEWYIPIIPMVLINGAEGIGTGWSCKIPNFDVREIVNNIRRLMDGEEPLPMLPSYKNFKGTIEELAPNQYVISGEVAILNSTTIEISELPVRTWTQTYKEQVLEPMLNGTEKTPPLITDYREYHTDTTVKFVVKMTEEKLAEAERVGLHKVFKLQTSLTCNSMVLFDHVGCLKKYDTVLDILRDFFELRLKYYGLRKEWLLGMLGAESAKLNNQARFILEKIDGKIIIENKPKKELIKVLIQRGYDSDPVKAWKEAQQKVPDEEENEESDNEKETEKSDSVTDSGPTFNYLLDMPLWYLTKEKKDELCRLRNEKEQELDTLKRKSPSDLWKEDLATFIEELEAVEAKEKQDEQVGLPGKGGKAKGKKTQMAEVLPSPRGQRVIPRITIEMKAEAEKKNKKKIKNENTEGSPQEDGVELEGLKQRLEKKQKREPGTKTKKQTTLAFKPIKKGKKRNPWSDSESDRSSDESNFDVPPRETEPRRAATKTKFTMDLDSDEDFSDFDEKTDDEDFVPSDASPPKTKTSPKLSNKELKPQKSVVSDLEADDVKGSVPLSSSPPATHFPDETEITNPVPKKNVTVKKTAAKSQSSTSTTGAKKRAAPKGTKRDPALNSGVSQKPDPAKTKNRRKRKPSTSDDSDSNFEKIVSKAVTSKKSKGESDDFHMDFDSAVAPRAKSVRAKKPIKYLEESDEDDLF

With `COc1cc([C@@H]2c3cc4c(cc3[C@@H](O[C@@H]3O[C@@H]5CO[C@@H](C)O[C@H]5[C@H](O)[C@H]3O)[C@H]3COC(=O)[C@H]23)OCO4)cc(OC)c1O` [ETOPOSIDE], the concentration for half-maximal inhibition (IC50) in test [1] turned out to be 0.16 µM; in the test with HeLa it was 32.5 µM; in [2], 9.02 µM; in the test with HEK293 it was 0.69 µM; with A549, 6.74 µM; with K562 it was 0.51 µM. The values for the IC50 (in [6]; in the test with Raji) were 31.3 µM and 1.68 µM, respectively. Also, the inhibition entry in test [3], in test [4], in test [5] and in [7] was “Active” throughout. For the same compound, in the test with HL-60, the “Ratio IC50” value was 56.4.

`COc1cc(NS(C)(=O)=O)ccc1Nc1c2ccccc2nc2ccccc12`: the inhibition result in the test on Escherichia coli was “Active”.

With `CN(C)CCCCn1c(-c2c(N)n(C)c3nc(C#N)c(C#N)nc23)nc2ccccc21`, the half-maximal inhibitory concentration (IC50) turned out to be 2.27 µM in [1]; 10.1 µM in the test with HeLa; 2.81 µM in test [2]; 7.13 µM in the test with HEK293; 11.2 µM in the test on A549; 11.3 µM in the test on K562. For the same compound, the IC50 in test [6] worked out at 6.48 µM; in the test with Raji, 1.07 µM. In [4], the inhibition result is “Active”. Besides, the “Ratio IC50” value in the test on HL-60 was 1.2.

Take `CN(C)CCCCn1c(N)c(-c2nc3ccccc3s2)c2nc(C#N)c(C#N)nc21`: the IC50 came out at 0.83 µM in [1]; 18.7 µM in the test with HeLa; 2.14 µM in test [2]; 5.31 µM in the test on HEK293; 35.8 µM in the test with A549; 1.33 µM in the test on K562. For the same compound, the IC50 is 2.74 µM in test [6] and 10.1 µM with Raji. For the same compound, the inhibition entry in [4] is “Active”. Further, in the test on HL-60, the “Ratio IC50” value is given as 2.6.

Regarding `CCN(CC)CCCn1c(N)c(-c2nc3ccccc3n2C)c2nc(C#N)c(C#N)nc21`, the IC50 in test [1] is 2.81 µM; in the test on HeLa it was 12.4 µM; in test [2] it was 4.47 µM; in the test on HEK293, 7.24 µM; with A549, 10.7 µM; with K562, 3.27 µM. Moreover, the IC50 in test [6] was determined as 6.75 µM; with Raji, 2.22 µM. For the same compound, the inhibition result in test [4] is “Active”. Further, the “Ratio IC50” value with HL-60 amounted to 1.6.

Consider `CCN(CC)CCCn1c(N)c(-c2nc3ccccc3[nH]2)c2nc(C#N)c(C#N)nc21`, for which the IC50 was found to be 0.73 µM in test [1]; 3.15 µM in the test on HeLa; 1.82 µM in test [2]; 7.87 µM in the test with HEK293; 25.3 µM with A549; 1.8 µM with K562. The IC50 in [6] was 28.9 µM; in the test on Raji it was 1.87 µM. Besides, the inhibition entry in [4] was “Active”. Moreover, in [8], the inhibition entry is “inactive”. In addition, the “Ratio IC50” value in the test with HL-60 is 2.5.

As for `CN(C)CCCCn1c(N)c(-c2nc3ccccc3n2C)c2nc(C#N)c(C#N)nc21`, the IC50 in test [1] was 0.74 µM; in the test with HeLa, 0.46 µM; in test [2] it was 2.58 µM; in the test on HEK293, 3.87 µM; in the test with A549 it was 6.15 µM; in the test on K562, 1.45 µM. In addition, the results for the IC50 (in test [6]; in the test with Raji) were 1.79 µM and 0.32 µM, respectively. The inhibition result in test [4] was “Active”. Besides, in the test with HL-60, the “Ratio IC50” value turned out to be 3.5.

In the case of `CN(C)CCCn1c(N)c(-c2nc3ccccc3n2C)c2nc(C#N)c(C#N)nc21`, the IC50 in [1] turned out to be 2.12 µM; in the test with HeLa, 4.32 µM; in test [2], 11.3 µM; in the test on HEK293, 8.41 µM; in the test on A549, 11.7 µM; in the test on K562, 3.56 µM. Besides, the IC50 in test [6] turned out to be 3.67 µM; in the test on Raji, 0.94 µM. In [4], the inhibition result was “Active”. The “Ratio IC50” value with HL-60 was 5.3.

Consider `CN(C)CCCn1c(N)c(-c2nc3ccccc3[nH]2)c2nc(C#N)c(C#N)nc21`, for which the IC50 in [1] is 0.87 µM; in the test on HeLa, 25.9 µM; in test [2], 2.39 µM; in the test on HEK293 it was 8.36 µM; in the test on A549 it was 10.4 µM; in the test on K562, 1.73 µM. In addition, the IC50 in test [6] turned out to be 1.82 µM; with Raji, 1.23 µM. Moreover, the inhibition entry in test [4] is “Active”. In test [8], the inhibition entry was “inactive”. For the same compound, the “Ratio IC50” value with HL-60 amounted to 2.7.

On to `CN(C)CCCCn1c(N)c(-c2nc3ccccc3o2)c2nc(C#N)c(C#N)nc21`, for which the concentration for half-maximal inhibition (IC50) came out at 0.64 µM in test [1]; 1.95 µM in the test on HeLa; 0.96 µM in test [2]; 6.24 µM with HEK293; 5.47 µM with A549; 1.38 µM in the test with K562. Besides, the values for the IC50 (in [6]; in the test on Raji) were 6.13 µM and 9.2 µM, respectively. In addition, the inhibition result in [4] is “Active”. Further, the “Ratio IC50” value in the test with HL-60 turned out to be 1.5.

Consider `CCN(CC)CCCCn1c(-c2c(N)n(C)c3nc(C#N)c(C#N)nc23)nc2ccccc21`, for which the IC50 in test [1] stood at 2.86 µM; in the test on HeLa, 11.8 µM; in test [2], 3.92 µM; with HEK293, 8.82 µM; in the test on A549 it was 13.1 µM; with K562, 3.18 µM. For the same compound, the IC50 in test [6] came out at 6.95 µM; in the test with Raji it was 0.6 µM. Also, in test [4], the inhibition entry is “Active”. Besides, the “Ratio IC50” value in the test on HL-60 is 1.3.

`CCN(CC)CCCCn1c(N)c(-c2nc3ccccc3o2)c2nc(C#N)c(C#N)nc21`: the IC50 was found to be 0.45 µM in [1]; 6.42 µM in the test with HeLa; 1.72 µM in [2]; 3.96 µM in the test with HEK293; 9.39 µM in the test with A549; 1.98 µM in the test on K562. Moreover, the IC50 in [6] is 2.71 µM; in the test on Raji, 2.61 µM. Also, the inhibition result in test [4] is “Active”. Moreover, in the test with HL-60, the “Ratio IC50” value worked out at 3.8.
